Assay results published in ChEMBL document CHEMBL3808334, “Synthesis and in vitro evaluation of novel triazine analogues as anticancer agents and their interaction studies with bovine serum albumin” (Eur J Med Chem, 2016).

Tests used:
[1] = test system: MCF7; experiment: Growth inhibition of human MCF7 cells assessed as cell growth at 10^-4 M incubated for 48 hrs by sulforhodamine B assay; type: functional; settings: MCF7, 48 h, read-out: Activity
[2] = test system: MDA-MB-468; experiment: Growth inhibition of human MDA-MB-468 cells assessed as cell growth at 10^-4 M incubated for 48 hrs by sulforhodamine B assay; type: functional; settings: MDA-MB-468, 48 h, read-out: Activity
[3] = test system: K562; experiment: Growth inhibition of human K562 cells incubated for 48 hrs by sulforhodamine B assay; type: functional; settings: K562, 48 h
In short: (§1)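 Cells were plated at 5,000–40,000 per well according to doubling time and preincubated 24 h at 37 °C in 5% CO2; time-zero plates were then TCA-fixed. Five concentrations (10-fold or ½-log dilutions, DMSO stock) were incubated 48 h. Cells were TCA-fixed, stained with 0.4% SRB and read at 515 nm. GI50 was taken where [(Ti−Tz)/(C−Tz)]×100 = 50.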

[4] = Growth inhibition of human RPMI8226 cells incubated for 48 hrs by sulforhodamine B assay; type: functional; settings: RPMI-8226, 48 h; in short: as §1
[5] = Growth inhibition of human HOP62 cells incubated for 48 hrs by sulforhodamine B assay; type: functional; settings: HOP-62, 48 h
In short: (§2)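 Cells seeded at 5,000–40,000/well according to doubling time and preincubated 24 h at 37 °C, 5% CO2. Time-zero plates were TCA-fixed. DMSO concentrate was diluted in medium with 50 µg/ml gentamicin to give five concentrations (10-fold or ½ log steps), then exposed 48 h. Cells were TCA-fixed, stained with 0.4% SRB and read at 515 nm. Percent growth was taken against time-zero and control; GI50, TGI and LC50 derived.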

[6] = Growth inhibition of human Hs 578T cells incubated for 48 hrs by sulforhodamine B assay; type: functional; in short: as §1
[7] = test system: SK-MEL-2; experiment: Growth inhibition of human SK-MEL-2 cells assessed as cell growth at 10^-8 M incubated for 48 hrs by sulforhodamine B assay; type: functional; settings: SK-MEL-2, 48 h, read-out: Activity
[8] = test system: ACHN; experiment: Growth inhibition of human ACHN cells assessed as cell growth at 10^-8 M incubated for 48 hrs by sulforhodamine B assay; type: functional; settings: read-out: Activity
In short: (§3)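 Five-dose assay: five concentrations from 10-fold or ½-log serial dilutions. Cells are plated at 5,000–40,000 per well according to doubling time, grown 24 h, then exposed 48 h at 37 °C, 5% CO₂. Fixed with cold 50% TCA (final addition) for 60 min at 4 °C and stained with 0.4% SRB in 1% acetic acid. Bound dye is solubilized in 10 mM Tris base and read at 515 nm. GI₅₀ is where [(Ti−Tz)/(C−Tz)]×100 = 50, with a time-zero plate as Tz.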

[9] = Growth inhibition of human TK10 cells assessed as cell growth at 10^-8 M incubated for 48 hrs by sulforhodamine B assay; type: functional; settings: TK-10, 48 h, read-out: Activity
[10] = test system: SR; experiment: Growth inhibition of human SR cells assessed as cell growth at 10^-7 M incubated for 48 hrs by sulforhodamine B assay; type: functional; settings: read-out: Activity
[11] = Growth inhibition of human HCC2998 cells assessed as cell growth at 10^-4 M incubated for 48 hrs by sulforhodamine B assay; type: functional; settings: HCC 2998, 48 h, read-out: Activity
[12] = test system: 786-0; experiment: Growth inhibition of human 786-0 cells assessed as cell growth at 10^-4 M incubated for 48 hrs by sulforhodamine B assay; type: functional; settings: 786-0, 48 h, read-out: Activity; in short: as §3
[13] = Growth inhibition of human OVCAR5 cells assessed as cell growth at 10 uM incubated for 48 hrs by sulforhodamine B assay; type: functional; settings: OVCAR-5, 48 h, read-out: Activity
[14] = test system: CCRF-CEM; experiment: Growth inhibition of human CCRF-CEM cells assessed as cell growth at 10^-8 M incubated for 48 hrs by sulforhodamine B assay; type: functional; settings: read-out: Activity
In short: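 Leukemia line in the five-dose format: five concentrations from 10-fold or ½-log serial dilutions. Plated at 5,000–40,000 cells per well, preincubated 24 h, then compound added for 48 h at 37 °C, 5% CO₂. Sulforhodamine B absorbance read at 515 nm. Growth is computed against time-zero (Tz) and control (C) readings; GI₅₀ is where [(Ti−Tz)/(C−Tz)]×100 = 50.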

[15] = Growth inhibition of human PC3 cells assessed as cell growth at 10^-7 M incubated for 48 hrs by sulforhodamine B assay; type: functional; settings: PC-3, 48 h, read-out: Activity
[16] = test system: NCI-H522; experiment: Growth inhibition of human NCI-H522 cells assessed as cell growth at 10^-6 M incubated for 48 hrs by sulforhodamine B assay; type: functional; settings: NCI-H522, 48 h, read-out: Activity
[17] = test system: Malme-3M; experiment: Growth inhibition of human MALME-3M cells assessed as cell growth at 10^-8 M incubated for 48 hrs by sulforhodamine B assay; type: functional; settings: read-out: Activity
[18] = test system: MDA-MB-435; experiment: Growth inhibition of human MDA-MB-435 cells assessed as cell growth at 10^-6 M incubated for 48 hrs by sulforhodamine B assay; type: functional; settings: MDA-MB-435, 48 h, read-out: Activity
[19] = Growth inhibition of human OVCAR5 cells assessed as cell growth at 10^-6 M incubated for 48 hrs by sulforhodamine B assay; type: functional; settings: OVCAR-5, 48 h, read-out: Activity
[20] = Growth inhibition of human OVCAR8 cells assessed as cell growth at 10^-6 M incubated for 48 hrs by sulforhodamine B assay; type: functional; settings: OVCAR-8, 48 h, read-out: Activity
[21] = Growth inhibition of human COLO205 cells assessed as cell growth at 10^-5 M incubated for 48 hrs by sulforhodamine B assay; type: functional; settings: COLO 205, 48 h, read-out: Activity; in short: as §2
[22] = Growth inhibition of human HCC2998 cells assessed as cell growth at 10^-5 M incubated for 48 hrs by sulforhodamine B assay; type: functional; settings: HCC 2998, 48 h, read-out: Activity; in short: as §2
[23] = molecular target: Albumin (Bos taurus, UniProt P02769); experiment: Binding affinity to bovine serum albumin assessed as enhancement in emission spectra up to 20 uM by fluorescence spectroscopic analysis relative to control; type: ADME; settings: cattle, isolated protein
In short: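 Fluorescence titration of 10 µM BSA in 0.1 M phosphate buffer pH 7.4 with compound at 0–20 µM, diluted from DMSO stocks. Excitation 280 nm, slit 10 nm, 1 cm quartz cell, 300 K. Changes in the 350 nm Trp emission, new bands near 370–373 nm and isoemissive points are read against BSA alone.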

[24] = Growth inhibition of human leukemia cells incubated for 48 hrs by sulforhodamine B assay; type: functional; settings: Leukemia cell; for CC50: read-out: LC50 (the source's name)
[25] = read-out: LC50 (the source's name)
[26] = read-out: pLC50 (the source's name) (converted)

Sequence of Albumin (P02769 whole entry): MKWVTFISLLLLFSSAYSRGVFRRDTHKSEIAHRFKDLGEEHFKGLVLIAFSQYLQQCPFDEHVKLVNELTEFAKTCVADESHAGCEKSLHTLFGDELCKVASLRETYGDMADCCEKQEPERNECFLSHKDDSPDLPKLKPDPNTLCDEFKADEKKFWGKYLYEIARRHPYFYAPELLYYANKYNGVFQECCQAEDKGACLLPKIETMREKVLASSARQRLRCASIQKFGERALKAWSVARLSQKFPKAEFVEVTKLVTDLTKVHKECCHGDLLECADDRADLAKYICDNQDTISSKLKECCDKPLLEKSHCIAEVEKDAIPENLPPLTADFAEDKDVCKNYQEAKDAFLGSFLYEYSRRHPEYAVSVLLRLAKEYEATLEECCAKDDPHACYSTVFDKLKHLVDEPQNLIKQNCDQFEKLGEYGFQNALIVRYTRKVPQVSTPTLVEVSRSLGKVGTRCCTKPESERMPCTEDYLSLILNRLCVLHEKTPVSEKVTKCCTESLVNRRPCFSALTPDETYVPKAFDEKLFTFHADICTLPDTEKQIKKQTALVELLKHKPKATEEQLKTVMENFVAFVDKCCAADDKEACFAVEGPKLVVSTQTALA

SMILES: Clc1ccc(-c2nc(Nc3ccc(-c4nc5ccccc5[nH]4)cc3)nc(N3CCOCC3)n2)cc1
- growth at 100 µM [1]: -17%
- growth at 100 µM [2]: -41%
- GI50 ([3]; read-out: GI50): 186 nM
- TGI ([3]; read-out: TGI): 391 nM
- GI50 ([3]; read-out: pGI50 (converted)): 186 nM
- TGI ([3]; read-out: pTGI (converted)): 389 nM
- GI50 ([4]; read-out: GI50): 257 nM
- TGI ([4]; read-out: TGI): 0.682 µM
- GI50 ([4]; read-out: pGI50 (converted)): 257 nM
- TGI ([4]; read-out: pTGI (converted)): 0.676 µM
- GI50 ([5]; read-out: GI50): 1400 nM
- TGI ([5]; read-out: TGI): 3.04 µM
- GI50 ([5]; read-out: pGI50 (converted)): 1410 nM
- TGI ([5]; read-out: pTGI (converted)): 3.02 µM
- GI50 ([6]; read-out: GI50): 700 nM
- CC50 [6, 25]: > 100 µM
- TGI ([6]; read-out: TGI): 3.02 µM
- GI50 ([6]; read-out: pGI50 (converted)): 708 nM
- CC50 [6, 26]: > 100 µM
- TGI ([6]; read-out: pTGI (converted)): 3.02 µM
- growth at 0.01 µM [7]: 99%
- growth at 0.01 µM [8]: 95%
- growth at 0.01 µM [9]: 93%
- growth at 0.1 µM [10]: -5%
- growth at 100 µM [11]: 2%
- growth at 100 µM [12]: -21%
- growth at 10 µM [13]: -74.7%
- growth at 0.01 µM [14]: 98%
- growth at 0.1 µM [15]: 101%
- growth at 1 µM [16]: 77%
- growth at 0.01 µM [17]: 96%
- growth at 1 µM [18]: 36%
- growth at 1 µM [19]: 32%
- growth at 1 µM [20]: 57%
- growth at 10 µM [21]: -71%
- growth at 10 µM [22]: -57%
- Activity [23]: 49.1%
- GI50 [24]: 190 nM
- TGI [24]: 0.58 µM
- CC50 [24]: > 100 µM

SMILES: c1ccc2[nH]c(-c3ccc(Nc4nc(N5CCCCC5)nc(N5CCOCC5)n4)cc3)nc2c1
- growth at 100 µM [1]: -5%
- growth at 100 µM [2]: -31%
- GI50 ([3]; read-out: GI50): 2840 nM
- CC50 [3, 25]: > 100 µM
- GI50 ([3]; read-out: pGI50 (converted)): 2820 nM
- CC50 [3, 26]: > 100 µM
- GI50 ([4]; read-out: GI50): 2230 nM
- CC50 [4, 25]: > 100 µM
- TGI ([4]; read-out: TGI): 6.58 µM
- GI50 ([4]; read-out: pGI50 (converted)): 2240 nM
- CC50 [4, 26]: > 100 µM
- TGI ([4]; read-out: pTGI (converted)): 6.61 µM
- GI50 ([5]; read-out: GI50): 1920 nM
- LC50 ([5]; read-out: LC50): 9.73 µM
- TGI ([5]; read-out: TGI): 4.32 µM
- GI50 ([5]; read-out: pGI50 (converted)): 1910 nM
- LC50 ([5]; read-out: pLC50 (converted)): 9.77 µM
- TGI ([5]; read-out: pTGI (converted)): 4.37 µM
- GI50 ([6]; read-out: GI50): 2560 nM
- CC50 [6, 25]: > 100 µM
- TGI ([6]; read-out: TGI): 8.61 µM
- GI50 ([6]; read-out: pGI50 (converted)): 2570 nM
- CC50 [6, 26]: > 100 µM
- TGI ([6]; read-out: pTGI (converted)): 8.51 µM
- growth at 0.01 µM [7]: 97%
- growth at 0.01 µM [8]: 101%
- growth at 0.01 µM [9]: 96%
- growth at 0.1 µM [10]: 88%
- growth at 100 µM [12]: -87%
- growth at 10 µM [13]: 73.9%
- growth at 0.01 µM [14]: 99%
- growth at 0.1 µM [15]: 98%
- growth at 1 µM [16]: 94%
- growth at 0.01 µM [17]: 86%
- growth at 1 µM [18]: 95%
- growth at 1 µM [19]: 103%
- growth at 1 µM [20]: 93%
- growth at 10 µM [21]: -63%
- growth at 10 µM [22]: 9%
- Activity [23]: 49.74%
- GI50 [24]: 2370 nM
- TGI [24]: 6.5 µM
- CC50 [24]: > 100 µM
